# Calls of active or inactive are those of the source. The calls are words filed in the database; no cut-off is given here.
# Experiments:
# [1] = target: Sodium-dependent dopamine transporter (Rattus norvegicus, UniProt P23977); assay: Inhibitory concentration required to inhibit dopamine transporter DAT was determined by using [3H]WIN-35428 radioligand
# Method in brief: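 Competition binding at the DAT with 0.5 nM [3H]WIN35,428 (final concentration). Other procedures follow earlier published methods.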
# Mus musculus [2] = assay: Percent change in locomotor activity in mice at 3 mg/kg i.p. in 1 h.; format: functional; settings: route intraperitoneal
# Method in brief: (§1)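 Mice habituated 1/2 h to photocell activity chambers, then injected ip with compound homogenized in 0.5% methyl cellulose (10 mL/kg); vehicle controls; N = 5 or 6 per dose. Photobeam interruptions recorded in 10-min bins for 4 h, grouped into 1-h bins; one-way ANOVA with Newman-Keuls post hoc test (p < 0.05).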
# Mus musculus [3] = assay: Percent change in locomotor activity in mice at 3 mg/kg i.p. in 2 h.; format: functional; settings: route intraperitoneal; method in brief: as §1
# Mus musculus [4] = assay: Percent change in locomotor activity in mice at 3 mg/kg i.p. in 3 h.; format: functional; settings: route intraperitoneal; method in brief: as §1
# Mus musculus [5] = assay: Percent change in locomotor activity in mice at 3 mg/kg i.p. in 4 h.; format: functional; settings: route intraperitoneal; method in brief: as §1
# Mus musculus [6] = assay: Percent change from vehicle in locomotor activity in mice at 30 mg/kg (ip) in 1 h; format: functional
# Mus musculus [7] = assay: Percent change from vehicle in locomotor activity in mice at 30 mg/kg (ip) in 2 h; format: functional
# Mus musculus [8] = assay: Percent change from vehicle in locomotor activity in mice at 30 mg/kg (ip) in 3 h; format: functional
# Mus musculus [9] = assay: Percent change from vehicle in locomotor activity in mice at 30 mg/kg (ip) in 4 h; format: functional
# Mus musculus [10] = assay: Percent change from vehicle in locomotor activity in mice at 0.3 mg/kg (ip) in 1 h; format: functional
# Mus musculus [11] = assay: Percent change from vehicle in locomotor activity in mice at 0.3 mg/kg (ip) in 2 h; format: functional
# Mus musculus [12] = assay: Percent change from vehicle in locomotor activity in mice at 0.3 mg/kg (ip) in 3 h; format: functional
# Mus musculus [13] = assay: Percent change from vehicle in locomotor activity in mice at 0.3 mg/kg (ip) in 4 h; format: functional
# Mus musculus [14] = assay: Percent change in locomotor activity in mice at 1 mg/kg i.p. in 1 h.; format: functional; settings: route intraperitoneal
# Mus musculus [15] = assay: Percent change in locomotor activity in mice at 1 mg/kg i.p. in 2 h.; format: functional; settings: route intraperitoneal; method in brief: as §1
# Mus musculus [16] = assay: Percent change locomotor activity in mice at 1 mg/kg i.p. in 3 h.; format: functional; settings: route intraperitoneal; method in brief: as §1
# Mus musculus [17] = assay: Percent change in locomotor activity in mice at 1 mg/kg i.p. in 4 h.; format: functional; settings: route intraperitoneal; method in brief: as §1
# Mus musculus [18] = assay: Percent change from vehicle in locomotor activity in mice at 10 mg/kg (ip) in 1 h; format: functional
# Mus musculus [19] = assay: Percent change from vehicle in locomotor activity in mice at 10 mg/kg (ip) in 2 h; format: functional
# Mus musculus [20] = assay: Percent change from vehicle in locomotor activity in mice at 10 mg/kg (ip) in 3 h; format: functional
# Mus musculus [21] = assay: Percent change from vehicle in locomotor activity in mice at 10 mg/kg (ip) in 4 h; format: functional
# Mus musculus [22] = species: Mus musculus; assay: Effective dose was evaluated for locomotor activity in mice in the peak hour; No stimulation; format: functional, organism-based
# [23] = target: Norepinephrine transporter (Rattus norvegicus, UniProt Q9WTR4); assay: Binding affinity towards norepinephrine transporter was determined by using [3H]nisoxetine radioligand
# Sequence of Norepinephrine transporter (Q9WTR4 whole entry): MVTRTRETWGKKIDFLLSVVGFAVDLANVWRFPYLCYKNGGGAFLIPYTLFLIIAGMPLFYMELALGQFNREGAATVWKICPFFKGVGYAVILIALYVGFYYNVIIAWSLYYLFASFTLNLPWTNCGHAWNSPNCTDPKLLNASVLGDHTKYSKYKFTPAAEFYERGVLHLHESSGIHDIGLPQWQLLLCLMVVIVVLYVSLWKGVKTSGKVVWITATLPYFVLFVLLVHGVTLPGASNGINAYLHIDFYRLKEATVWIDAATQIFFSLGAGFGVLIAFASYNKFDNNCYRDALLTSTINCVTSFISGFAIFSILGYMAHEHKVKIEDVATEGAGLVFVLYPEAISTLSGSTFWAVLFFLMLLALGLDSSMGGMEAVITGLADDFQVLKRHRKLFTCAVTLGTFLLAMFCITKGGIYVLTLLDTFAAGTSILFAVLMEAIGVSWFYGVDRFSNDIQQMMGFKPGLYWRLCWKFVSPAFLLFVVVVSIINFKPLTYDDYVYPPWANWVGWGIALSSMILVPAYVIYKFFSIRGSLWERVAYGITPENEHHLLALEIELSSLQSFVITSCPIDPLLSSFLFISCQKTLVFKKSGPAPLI
# Method in brief: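 Competition binding at the NET with 0.5 nM [3H]nisoxetine (final concentration). Other procedures follow earlier published methods.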
# Rattus norvegicus [24] = assay: Drug discrimination effect of compound in rats, expressed as percent of rats choosing the cocaine lever at dose 10 mg/kg (ip); format: functional
# Rattus norvegicus [25] = assay: Drug discrimination effect of compound in rats, expressed as percent of rats choosing the cocaine lever at dose 17 mg/kg (ip); format: functional
# Rattus norvegicus [26] = assay: Drug discrimination effect of compound in rats, expressed as percent of rats choosing the cocaine lever at dose 3 mg/kg (ip); format: functional
# Rattus norvegicus [27] = assay: Drug discrimination effect of compound in rats, expressed as percent of rats choosing the cocaine lever at dose 30 mg/kg (ip); format: functional
# [28] = target: Sodium-dependent serotonin transporter (Rattus norvegicus, UniProt P31652); assay: Inhibitory concentration required to inhibit serotonin transporter 5-HTT was determined by using [3H]paroxetine radioligand
# Sequence of Sodium-dependent serotonin transporter (P31652 whole entry): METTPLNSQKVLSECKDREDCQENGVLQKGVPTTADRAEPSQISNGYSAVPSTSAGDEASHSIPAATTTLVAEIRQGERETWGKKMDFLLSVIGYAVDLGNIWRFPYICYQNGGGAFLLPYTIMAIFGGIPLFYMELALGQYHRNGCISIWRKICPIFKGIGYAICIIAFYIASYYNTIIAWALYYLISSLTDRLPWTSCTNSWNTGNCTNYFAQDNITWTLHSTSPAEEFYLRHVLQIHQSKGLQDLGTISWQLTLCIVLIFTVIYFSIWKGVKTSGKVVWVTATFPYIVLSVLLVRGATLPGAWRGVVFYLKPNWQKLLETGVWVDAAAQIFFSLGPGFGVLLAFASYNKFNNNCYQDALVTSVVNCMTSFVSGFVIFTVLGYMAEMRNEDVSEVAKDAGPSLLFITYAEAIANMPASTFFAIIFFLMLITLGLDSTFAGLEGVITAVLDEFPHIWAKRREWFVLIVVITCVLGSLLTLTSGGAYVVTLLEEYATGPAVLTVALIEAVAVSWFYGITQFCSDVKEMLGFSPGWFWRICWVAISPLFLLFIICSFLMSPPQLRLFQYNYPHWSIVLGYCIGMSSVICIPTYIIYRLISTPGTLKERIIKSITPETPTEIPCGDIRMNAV
# Method in brief: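 Competition binding at the 5-HTT with 0.2 nM [3H]paroxetine (final concentration). Other procedures follow earlier published methods.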
# Mus musculus [29] = assay: Percent change from vehicle in locomotor activity in mice at 17 mg/kg (ip) in 3 h; format: functional
# Mus musculus [30] = assay: Percent change from vehicle in locomotor activity in mice at 5.6 mg/kg (ip) in 1 h; format: functional
# Mus musculus [31] = assay: Percent change from vehicle in locomotor activity in mice at 5.6 mg/kg (ip) in 2 h; format: functional
# Mus musculus [32] = assay: Percent change from vehicle in locomotor activity in mice at 5.6 mg/kg (ip) in 3 h; format: functional
# Mus musculus [33] = assay: Percent change from vehicle in locomotor activity in mice at 5.6 mg/kg (ip) in 4 h; format: functional
# Mus musculus [34] = assay: Percent change from vehicle in locomotor activity in mice at 56 mg/kg (ip) in 1 h; format: functional
# Mus musculus [35] = assay: Percent change from vehicle in locomotor activity in mice at 56 mg/kg (ip) in 2 h; format: functional
# Mus musculus [36] = assay: Percent change from vehicle in locomotor activity in mice at 17 mg/kg (ip) in 1 h; format: functional
# Mus musculus [37] = assay: Percent change from vehicle in locomotor activity in mice at 17 mg/kg (ip) in 2 h; format: functional
# Mus musculus [38] = assay: Percent change from vehicle in locomotor activity in mice at 56 mg/kg (ip) in 4 h; format: functional
# Mus musculus [39] = species: Mus musculus; assay: Effective dose for locomotor activity in mice in the peak hour.; format: functional
# Rattus norvegicus [40] = assay: Drug discrimination effect of compound in rats, expressed as percent of rats choosing the cocaine lever at dose 1 mg/kg (ip); format: functional
# Rattus norvegicus [41] = assay: Drug discrimination effect of compound in rats, expressed as percent of rats choosing the cocaine lever at dose 1.7 mg/kg (ip); format: functional
# Rattus norvegicus [42] = assay: Drug discrimination effect of compound in rats, expressed as percent of rats choosing the cocaine lever at dose 5.6 mg/kg (ip); format: functional
# Rattus norvegicus [43] = assay: Effective dose for drug discrimination effect in rat (ip); format: functional
# Method in brief: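 Cocaine-trained rat drug discrimination, FR10, 10-min sessions. Compound in 0.5% methyl cellulose given ip 15 min before session, usually to 7-8 rats per dose. Doses were raised from ≤20% to ≥80% cocaine-lever choice, capped at 30 mg/kg, >50% loss of pressing, or side effects.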
# Mus musculus [44] = assay: Percent change from vehicle in locomotor activity in mice at 17 mg/kg (ip) in 4 h; format: functional
# Mus musculus [45] = assay: Percent change from vehicle in locomotor activity in mice at 56 mg/kg (ip) in 3 h; format: functional
# Sequence of Sodium-dependent dopamine transporter (P23977 whole entry): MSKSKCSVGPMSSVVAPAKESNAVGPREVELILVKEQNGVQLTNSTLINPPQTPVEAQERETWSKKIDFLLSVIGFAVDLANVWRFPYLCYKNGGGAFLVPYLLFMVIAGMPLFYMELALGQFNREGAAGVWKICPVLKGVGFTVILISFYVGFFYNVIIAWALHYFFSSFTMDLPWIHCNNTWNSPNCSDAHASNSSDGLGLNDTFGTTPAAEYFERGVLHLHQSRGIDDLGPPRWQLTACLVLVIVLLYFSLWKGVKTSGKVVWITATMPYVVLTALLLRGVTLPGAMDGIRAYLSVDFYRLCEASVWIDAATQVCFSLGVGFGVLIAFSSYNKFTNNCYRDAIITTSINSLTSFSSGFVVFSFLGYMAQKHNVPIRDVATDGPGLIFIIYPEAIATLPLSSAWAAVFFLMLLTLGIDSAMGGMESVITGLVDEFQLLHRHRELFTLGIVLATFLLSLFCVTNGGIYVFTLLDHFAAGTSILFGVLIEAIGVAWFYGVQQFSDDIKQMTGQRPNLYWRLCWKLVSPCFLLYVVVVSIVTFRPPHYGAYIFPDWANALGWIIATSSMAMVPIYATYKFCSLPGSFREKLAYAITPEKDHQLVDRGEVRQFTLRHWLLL
structure (smiles),measurement,setting,value
Cc1ccc(-c2cc(C3C(c4ccc(C)cc4)CC4CCC3N4C)on2)cc1 (configuration not stated),IC50,[1],0.013 µM
same,Change,Mus musculus [2],1%
same,Change,Mus musculus [3],10%
same,Change,Mus musculus [4],73%
same,Change,Mus musculus [5],29%
same,Change,Mus musculus [6],-19%
same,Change,Mus musculus [7],-26%
same,Change,Mus musculus [8],-37%
same,Change,Mus musculus [9],-43%
same,Change,Mus musculus [10],-17%
same,Change,Mus musculus [11],60%
same,Change,Mus musculus [12],102%
same,Change,Mus musculus [13],-48%
same,Change,Mus musculus [14],-5%
same,Change,Mus musculus [15],-6%
same,Change,Mus musculus [16],76%
same,Change,Mus musculus [17],-30%
same,Change,Mus musculus [18],-30%
same,Change,Mus musculus [19],34%
same,Change,Mus musculus [20],-38%
same,Change,Mus musculus [21],-7%
same,ED50,Mus musculus [22],inactive
same,IC50,[23],> 100 µM
same,Drug discrimination effect,Rattus norvegicus [24],0%
same,Drug discrimination effect,Rattus norvegicus [25],33%
same,Drug discrimination effect,Rattus norvegicus [26],0%
same,Drug discrimination effect,Rattus norvegicus [27],67%
same,IC50,[28],> 100 µM
"COC(=O)[C@@H]1C2CC[C@@H](C[C@@H]1OC(=O)c1ccccc1)N2C (single isomer, unassigned) [COCAINE]",Change,Mus musculus [29],-53%
same,Change,Mus musculus [30],5%
same,Change,Mus musculus [31],-26%
same,Change,Mus musculus [32],-53%
same,Change,Mus musculus [33],-1%
same,Change,Mus musculus [34],452%
same,Change,Mus musculus [35],201%
same,Change,Mus musculus [36],179%
same,Change,Mus musculus [37],-7%
same,Change,Mus musculus [38],-24%
same,ED50,Mus musculus [39],18.8 mg/kg
same,Drug discrimination effect,Rattus norvegicus [40],21%
same,Drug discrimination effect,Rattus norvegicus [41],32%
same,Drug discrimination effect,Rattus norvegicus [24],97%
same,Drug discrimination effect,Rattus norvegicus [26],59%
same,Drug discrimination effect,Rattus norvegicus [42],82%
same,ED50,Rattus norvegicus [43],2.64 mg/kg
same,Change,Mus musculus [44],-26%
same,Change,Mus musculus [45],-47%
